Measurements as given in ChEMBL document CHEMBL5390206, “Ormosianines A-P, Structurally Diverse Quinolizidine Alkaloids with AChE Inhibitory Effects from Ormosia yunnanensis” (J Nat Prod, 2023).

Assay: Inhibition of AchE in fly head nerve cells using acetylthiocholine iodide as substrate preincubated for 20 mins followed by substrate addition and measured every 30s for 1 hr by DTNB reagent based Ellman's spectrophotometric method
Conditions: Diptera, Nerve cell
How it was run: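 Modified spectrophotometric AChE method, with chlorpyrifos and huperzine A run alongside as positive controls.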

Row | Compound | IC50
1 | CC(=O)N1CCCC[C@H]1[C@@]12C[C@@H](C[C@H]3CCCN[C@@H]31)[C@H]1CCCCN1C2 | 5.65 µM
2 | CC(=O)O[C@H]1CCN2C[C@@H]3C[C@@H](CN4C(=O)[C@H](O)CC[C@H]34)[C@@H]2C1 | 9.77 µM
3 | C=CCCN1C[C@@H]2C[C@@H](CN3C(=O)CC[C@H](O)[C@]23O)C1=O | 29.6 µM
4 | C=CCCN1C[C@@H]2C[C@@H](Cn3c2cccc3=O)C1=O | 12.8 µM
5 | C1CC[C@H]([C@]23C[C@@H](C[C@@H]4CCCN[C@H]42)[C@H]2CCCCN2C3)NC1 | 5.56 µM
6 | C=CCCN1C[C@@H]2C[C@@H](CN3C(=O)CCC=C23)C1=O | 20 µM
7 | O=C1C(CCCO)=C[C@H]2C[C@]1([C@@H]1CCCCN1)CN1CCCC[C@@H]21 | 1.55 µM
8 | CN1CCCC[C@H]1[C@@]12C[C@H](C[C@H]3CCCN[C@@H]31)[C@H]1CCCCN1C2 | 17 µM
9 | C=CCCN1C[C@@H]2C[C@@H](CN3C(=O)CCC[C@]23OC)C1=O | 15.7 µM
10 | C1=C2CCCN3CN4CCCC[C@@H]4[C@]4(C[C@@H]1[C@H]1CCCCN1C4)[C@@H]23 | 5.23 µM
11 | CC(=O)N1CCCC[C@@H]1[C@]12C[C@H](C[C@@H]3CCCN[C@H]31)[C@H]1CCCCN1C2 | 8.48 µM
12 | CCOP(=S)(OCC)Oc1nc(Cl)c(Cl)cc1Cl [CHLORPYRIFOS] | 0.0233 µM
13 | C/C=C1\[C@H]2C=C(C)C[C@]1(N)c1ccc(=O)[nH]c1C2 [HUPERZINE A] | 0.12 µM
